Compound activity deposited in PubChem BioAssay by several laboratories.
An excerpt weighted towards active compounds, which were near 2.2% of everything screened.
Hck Nef HTS – inhibitors of human Hck kinase activated by Nef; P08631; Recombinant Hck-YEEI plus Nef, Z-Lyte FRET kinase assay; inhibition, % at 20 µM; hit rate 0.68% among 220,000; AID 463187;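 active means Hck-Nef kinase inhibition above about 50%, limit read from the data; inactive means inhibition below that limit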
Runt-CBFb FRET – inhibitors of human RUNX1 Runt domain binding to CBFb; AID 1496; Q01196+Q13951; inhibition, % at 20 µM; Cerulean-Runt/Venus-CBFb FRET ratio 530/480, 1 h; hit rate 0.46% among 220,000;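 active means inhibition over about 50% at 20 µM in the single-dose screen, limit read from the data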
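Assay system: Cerulean-Runt domain / Medium: Tris 50 mM pH 7.5, KCl, K2SO4, 0.01% BSA / Timing: protein complex preformed 1 h, compound exposure 1 h, room temperature, dark / Measured by: FRET, excitation 422 nm, emission at 530 and 480 nm / Evaluation: loss of energy transfer signal / Control set: 5 µM unlabeled CBFb as full-inhibition high control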
RanGTP-Imp inh – disruptors of Ran-importin-beta complex formation – biochemical, FRET, CFP-Ran, YFP-importin-beta, homogeneous, primary screen. cell-free CFP-Ran/YFP-importin-beta FRET ratio. inhibition, % (no concentration beside the values). hit rate 1.1% among 300,000. AID 2216;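 active means more than half of the replicate wells show a fall in the fluorescence ratio signal beyond about 16%, limit read from the data, passing the limit was not always enough; inconclusive means exactly half of the replicate wells pass the set limit; inactive means fewer than half of replicates pass the limit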
Runt-SMMHC FRET – blocks binding of human RUNX1 Runt domain to CBFb-SMMHC | Q01196+Q13951 | Cerulean-Runt/Venus-CBFb-SMMHC FRET ratio 530/480, 1 h | AID 1434 | hit rate 0.74% among 220,000 | inhibition, % at 20 µM;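 active means mean inhibition across duplicate retests at 20 µM reaching about 50%, limit read from the data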;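 further: inhibitors lower the FRET ratio by blocking Runt binding to CBFb-SMMHC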
14-3-3 Bad PPI – disrupts binding of bovine 14-3-3 zeta to phospho-Bad peptide. hit rate 0.71% among 220,000. TR-FRET 14-3-3zeta/Dy647-pBad peptide displacement, 1 h. inhibition, % at 21.7 µM. P63103;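 active means inhibition above about 70%, limit read from the data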
Target sequence (P63103 whole entry, looked up): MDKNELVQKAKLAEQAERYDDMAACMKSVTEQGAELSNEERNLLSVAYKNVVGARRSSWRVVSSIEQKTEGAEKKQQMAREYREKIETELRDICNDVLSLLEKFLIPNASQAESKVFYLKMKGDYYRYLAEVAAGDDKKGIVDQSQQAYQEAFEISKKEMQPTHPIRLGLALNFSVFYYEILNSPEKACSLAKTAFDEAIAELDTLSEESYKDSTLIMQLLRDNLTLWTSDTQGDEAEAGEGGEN
Tb hexokinase – blocks Trypanosoma brucei hexokinase 1 activity; recombinant TbHK1, G6PDH-coupled NADH A340; AID 1430; hit rate 0.11% among 220,000; inhibition, % at 10 µM;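 active means inhibition of 50% or more in the single-dose primary screen; inactive means inhibition below 50%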
A number is an active result.

How did N=c1n(CC(=O)c2cccc([N+](=O)[O-])c2)c2ccccc2n1Cc1ccccc1 do in these assays?
Hck Nef HTS: inactive; Runt-CBFb FRET: inactive; RanGTP-Imp inh: inactive; Runt-SMMHC FRET: inactive; 14-3-3 Bad PPI: inactive; Tb hexokinase: inactive

What do the screens show for `CCCCn1c(N)c(N2CCOCC2)c(=O)n(CC(=O)NC(C)c2ccccc2)c1=O` (stereo not given)?
Hck Nef HTS: inactive; Runt-CBFb FRET: inactive; RanGTP-Imp inh: 27.2; Runt-SMMHC FRET: inactive; 14-3-3 Bad PPI: inactive; Tb hexokinase: inactive

What do the screens show for `O=C(CCC1N=C2c3ccccc3N=C(SCc3ccc(Cl)cc3)N2C1=O)NCc1ccco1` (stereo not given)?
Hck Nef HTS: inactive; Runt-CBFb FRET: inactive; RanGTP-Imp inh: 27.3; Runt-SMMHC FRET: inactive; 14-3-3 Bad PPI: inactive; Tb hexokinase: inactive

Results for CC(C)CCNC(=O)CCn1nc(-c2ccc(Cl)cc2)ccc1=O ?
RanGTP-Imp inh: inactive

Results for N#CC1=C(N)NC(SCC(=O)O)=C(C#N)C12CCCC2 ?
Hck Nef HTS: inactive; Runt-CBFb FRET: inactive; RanGTP-Imp inh: inactive; Runt-SMMHC FRET: inactive; 14-3-3 Bad PPI: inactive; Tb hexokinase: inactive

How did O=C(CSc1cc(Cl)ccc1Cl)NC1CCCC1 do in these assays?
RanGTP-Imp inh: inactive

What do the screens show for `Cn1cccc1-c1cc(C(=O)N/N=C/c2ccccc2Cl)[nH]n1`?
RanGTP-Imp inh: inactive

What do the screens show for `CCOC(=O)C[C@H]1c2ccc(C(F)(F)F)cc2S(=O)(=O)N1C(C)C`?
RanGTP-Imp inh: inactive

What do the screens show for `CC1(OC(=O)C2CCCC2)C(=O)C=C2C=C(c3ccsc3)N(C(CO)CO)C=C2C1=O` (stereo not given)?
Hck Nef HTS: inactive; Runt-CBFb FRET: inactive; RanGTP-Imp inh: 18; Runt-SMMHC FRET: inactive; 14-3-3 Bad PPI: inactive; Tb hexokinase: inactive

Results for O=C(CC(c1ccccc1)c1ccco1)Nc1nccs1 (stereo not given) ?
Hck Nef HTS: inactive; Runt-CBFb FRET: inactive; RanGTP-Imp inh: inactive; Runt-SMMHC FRET: inactive; 14-3-3 Bad PPI: inactive; Tb hexokinase: inactive

How did COc1ccccc1N1CCN(S(=O)(=O)c2c(C)[nH]c(C)c2C(=O)N2CCCC2)CC1 do in these assays?
RanGTP-Imp inh: inactive

What do the screens show for `C/C(=C\c1ccccc1)CN1CCN(c2ccccc2)CC1`?
Hck Nef HTS: inactive; Runt-CBFb FRET: inactive; RanGTP-Imp inh: inactive; Runt-SMMHC FRET: inactive; 14-3-3 Bad PPI: inactive; Tb hexokinase: inactive

What do the screens show for `Cc1occc1-c1nnc(SCC(=O)N(C)c2ccccc2)n1C`?
RanGTP-Imp inh: 26

What do the screens show for `O=C(CSc1nnc(SCc2cccc3ccccc23)s1)N/N=C/c1c[nH]c2ccccc12`?
Hck Nef HTS: inactive; Runt-CBFb FRET: inactive; RanGTP-Imp inh: inactive; Runt-SMMHC FRET: inactive; 14-3-3 Bad PPI: inactive; Tb hexokinase: inactive

What do the screens show for `COc1ccc(NC(=O)c2ccc(NC3=NC4CS(=O)(=O)CC4S3)cc2)cc1` (stereo not given)?
RanGTP-Imp inh: inactive

Results for Cc1cc(C)c2cc(C#N)c(N3CCCN(C(=S)NCCCN(C)C)CC3)nc2c1 ?
RanGTP-Imp inh: 35

What do the screens show for `Cn1c(=O)c2cc(S(=O)(=O)NCCC(=O)NCc3ccccc3Cl)ccc2n(C)c1=O`?
Hck Nef HTS: inactive; Runt-CBFb FRET: 138; RanGTP-Imp inh: inactive; Runt-SMMHC FRET: inactive; 14-3-3 Bad PPI: inactive; Tb hexokinase: inactive

How did CCOC(=O)c1c(-c2ccc(C)s2)csc1N do in these assays?
Hck Nef HTS: inactive; Runt-CBFb FRET: inactive; RanGTP-Imp inh: 24.4; Runt-SMMHC FRET: inactive; 14-3-3 Bad PPI: inactive; Tb hexokinase: inactive

Results for Cc1ccccc1Nc1cc2ccccc2c(=O)[nH]1 ?
Hck Nef HTS: inactive; Runt-CBFb FRET: inactive; RanGTP-Imp inh: 17; Runt-SMMHC FRET: inactive; 14-3-3 Bad PPI: inactive; Tb hexokinase: inactive

Results for CN1CCN(Cc2cc(Cl)c3cccnc3c2OC(=O)c2cccs2)CC1 ?
Hck Nef HTS: inactive; Runt-CBFb FRET: inactive; RanGTP-Imp inh: inactive; Runt-SMMHC FRET: inactive; 14-3-3 Bad PPI: inactive; Tb hexokinase: inactive

What do the screens show for `O=C(Nc1cccc(S(=O)(=O)NC2=NCCCCC2)c1)c1cc(-c2ccncc2)nc2ccccc12`?
Hck Nef HTS: inactive; Runt-CBFb FRET: inactive; RanGTP-Imp inh: inactive; Runt-SMMHC FRET: inactive; 14-3-3 Bad PPI: inactive; Tb hexokinase: inactive

What do the screens show for `Cc1cc(NC(=O)c2sccc2C)n(-c2cccc(Cl)c2)n1`?
Hck Nef HTS: inactive; Runt-CBFb FRET: inactive; RanGTP-Imp inh: inactive; Runt-SMMHC FRET: inactive; 14-3-3 Bad PPI: inactive; Tb hexokinase: inactive
